Laboratory results reported in the RNAGym collection of RNA variant scans (doi:10.1101/gad.245936.114).
This sample holds only a part of the variants without activity.

B1: tRNA (parent)
chain: CUCUCGGUAGCCAAGUUGGUUUAAGGCGCAAGACUUUAAUUUAUCACUACGAAAUCUUGAGAUCGGGCGUUCGACUCGCCCCCGGGAGAUUUUUUCCUCGAGCAA

Variants of: B1
Assay: nonsense suppression (GFP-seq) (ratio to wild type); higher = more function; SUP4oc tRNA, yeast GFP reporter sort-seq
Method in brief: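 Nonsense suppression (GFPSEQ) is the median GFP/RFP ratio of each sorting bin, weighted by the variant's estimated share of cells in that bin and expressed relative to the unmutated parent tRNA. Yeast strains carried genome-integrated variants of an ochre-suppressor tRNA from a library with ~3% random mutations, plus a galactose-driven GFP ochre reporter and RFP, and were grown in raffinose/galactose medium containing 80 mg/L adenine. Cells were sorted into GFP/RFP bins, each bin was Illumina-sequenced (phred ≥30), and variants were kept only with ≥100 reads and ≥30 cells.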

Variant	nonsense suppression
CUCUCGGUAGCCAAGUUGGUUUAAGGCGCAAGACUUUAAUUUAUCACUACGAAAUCUUGAGAACGGGCGUUCGACUCGCCCUCGGGAGAUUUUUUCCUCGAGCAA [U63A C82U]	0.178
CUCUCGGUAGCCAAGUUGGUUUAAGGCGCAAGACUUUAAUUUAUCACUACGAAAUCAUGAGAUCGGGCGUUCGACUCGCCCACGGGAGAUUUUUUCCUCGAGCAA [U57A C82A]	≤ 0.026
CUCUCGGUAGCUAAGUUGGUUUAAAGCGCAAGACUUUAAUUUAUCACUACGAAAUCUUGAGAUCGGGCGUUCGGCUCGCCCCCGGGAGAUUUUUUCCUCGAGCAA [C12U G25A A74G]	≤ 0.026
CUCACGGUAGCCAAGUUGGUUUAAGGCGCAAGACUUUAAUUUAUCACUACGAAAUCAUGAGAUCGGGCGUUCGACUCGCCCCCGGGAGAUUUUUUCCUCGAGCAA [U4A U57A]	≤ 0.026
CUUUCGGUAGCCAAGUUGGUUUAAGGCGCAAGACUUUAAUUUAUCACUACGAAAUCUUGAGAUCGGGCGUUCGACCCGCCCCCGGGAGAUUUUUUCCUCGAGCAA [C3U U76C]	0.17
CUCUCGGUAGCCAAGUUGGUUUAAGGCACAAGACUUUAAUUUAUCACUACGAACUCUUGAGAUCGGGUGUUCGACUCGCCCCCGGGAGAUUUUUUCCUCGAGCAA [G28A A54C C68U]	0.18
CUCUCGGUAGCCAAGUUGGUUUAAGGCGCAAGACUUUAAUUUAUCACUACGAAAUCUUGAGAUCGGGCGUUCGACUCGCUCCCGGGAGAUUUUUUCCUCGAGCAA [C80U]	0.697
CUCUCGGUAGCCAAGUUGGUUUAAGGCGCAAGACUUUAAUUUAUCACUACGAAAUCUUGCGAUCGGGCGUUCGACUCGCCCCCGCGAGAUUUUUUCCUCGAGCAA [A60C G85C]	0.0595
CUCUCGGUAGCCAAGUCGGUGUAAGGCGCAAGACUUUAAUUUAUCACUACGAAAUCUUGAGAUCGGGCGUUCGACUCGCCCCCGGGAGAUUUUUUCCUCGAGCAA [U17C U21G]	0.801
CUCUCUGUAGCCAAGUUGGUUUAAGGCGCAAGACUUUAAUUUAUCACUACGAAAUCUUGAGACCGGGCGUUCGACUCGCCCCCGGGAGAUUUUUUCCUCGAGCAA [G6U U63C]	≤ 0.026
CUCUCGGUAGCCAAGUUGGUUUUAGGCGCAAGACUUUAAUUUAUCACUACGAAAUGUUGAGAUCGGGCGCUCGACUCGCCCCCGGGAGAUUUUUUCCUCGAGCAA [A23U C56G U70C]	≤ 0.026
UUCUCGGUAGCCAAGUUGGUUUGAGGCGUAAGACUUUAAUUUAUCACUACGAAAUCUUGAGAUGGGGCGUUCGACUCGCCCCCGGGAGAUUUUUUCCUCGAGCAA [C1U A23G C29U C64G]	≤ 0.026
CUCUCGGUAGCCAAGUUGGUUUUAGGCGCAAGACUUUAAUUUAUCACUACGAAAUCUUGAGAUCGGGCGUUCGACUCGCCCCCGGAAGAUUUUUUCCUCGAGCAA [A23U G86A]	≤ 0.026
CUCUCGGUAGCCAAGUUGGUUUAAGGCGCGAGACUUUAAUUUAUCACUACGAAAUCUUGAGAUCGGGCGUUCGACUCACCCCCGGGAGAUUUUUUCCUCGAGCAA [A30G G78A]	0.101
CUCUCAGUAGCCAAGUUGGUUUAAGGCCCAAGACUUUAAUUUAUCACUACGAAAUCUUGAGAUCGGGCGUUCGACUCGCCCCCGGGAGAUUUUUUCCUCGAGCAA [G6A G28C]	0.0666
CUCUCGGUAGCCAAGUUGGUUUAAGGCGCAUGACUUUAAUUUAUCACUACGAAAUCUUGAGAUCGGGCGUUCGACUCGCCCCCGAGAGAUUUUUUCCUCGAGCAA [A31U G85A]	0.164
CUCUCGGUAGCCAAGUUGGUUUAAGGCGCAAGACUUUAAUUUAUCACUACGAAAUCUUGAGACCGGGCGUUCAACUCGCCCCCGGGAGAUUUUUUCCUCGAGCAA [U63C G73A]	0.11
CCCUCGGUAGCCAAGUUGGUUUAAGGCGCAGGACUUUAAUUUAUCACUACGAAAUCUUGAGAUCGGGCGUUUGACUCGCCCCCGGGAGAUUUUUUCCUCGAGCAA [U2C A31G C72U]	≤ 0.026
CUCUCGGUAGCCAAGUUGGUUUAAGGCGCAAGGCUUUAAUUUAUCACUACGAAGUCUUGAGAUCGGGCGUUCGCCUCGCCCCCGGGAGAUUUUUUCCUCGAGCAA [A33G A54G A74C]	≤ 0.026
GUCUCGGUGGACAAGUUGGUAUAAGGCGCCAGACUUUAAUUUAUCACUACGAAAUCUUGAGAUCGGGCGUUCGACUCACCCCCGGGAGAUUUUUUCCUCGAGCAA [C1G A9G C11A U21A A30C G78A]	≤ 0.026
CUCUCGGUAGCCAAGUUGGUUCAAGGCGCAAGACUUUAAUUUAUCACUACGAAAUCUUGAUACCGGGCGUUCGACUCGCCCCCGGGAGAUUUUUUCCUCGAGCAA [U22C G61U U63C]	0.17
CUCUCGGUAGCCAAGUUCGUUUAAGGCGCAAGACUUUAAUUUAUCACUACGAAGUCUUGAGAUCGGGCGUUCGACUCGCCCCCGGGAGAUUUUUUCCUCGAGCAA [G18C A54G]	≤ 0.026
CUAUCGGUAGCCAAGUUGGUUUAAGGCGGAAGACUUUAAUUUAUCACUACGAAAUCUUGCGAUCGGGCGUUCGACUCGCCGCCGGGAGAUUUUUUCCUCGAGCAA [C3A C29G A60C C81G]	≤ 0.026
CUCUCGGUAGCCAAGUUGGUUUAAGGCGUAAGACUUUAAUUUAUCACUACGAAAUCUUGAGAUCGGGCGUUCGACUGGCCCCCGGGAGAUUUUUUCCUCGAGCAA [C29U C77G]	0.0454
CUCUCGGUAGCCAAGUUGGUUCAAGGCGCAAGACUUUAAUUUAUCACUACGAAAUCUUGAGAUCGGGCGUUCGACUCGCCCCCGGGAGAUUUUUUCCUCGAGCAA [U22C]	1
CUCUCGGUAGCCAAGUUGGUUUAAUGCGCAAGACUUUAAUUUAUCACUACGAAAUCUUGAGAUCGGGCGUUCUACUCGCCCCCGGGAGAUUUUUUCCUCGAGCAA [G25U G73U]	≤ 0.026
CUCUCGGUAGCCACGCUGAUUUUAGGCGUGAGACUUUAAUUUAUCACUACGAAAUCUUGAGAUCGGGCGUUGGACUCGCCCACGGGAGAUUUUUUCCUCGAGCAA [A14C U16C G19A A23U C29U A30G C72G C82A]	≤ 0.026

Variant	nonsense suppression
CUCUCGGUAGCCAAGUCGGUUUAAGGCCCAAGACUUUAAUUUAUCACUACGAAAUCUUGAGAUCGGGCGUUCGAGUCGCCCCCGGGAGAUUUUUUCCUCGAGCAA [U17C G28C C75G]	1.02
CUCUCGGUAGCCAAGUUGGUUUAAGGCGCAAGACUUUAAUUUAUCACUACGAAAUCUUGAGAUCGGGCGUUCAACCCGCCCCCGGGAGAUUUUUUCCUCGAGCAA [G73A U76C]	0.682
CUCUCGGUAGCCAAGUUGGUUUAAGGCGUAAGACUUUAAUUUAUCACUACGAAAUCUUGGGAUCGGGCGUUCGACUCGCCCCCGGGAGAUUUUUUCCUCGAGCAA [C29U A60G]	0.114
GUCUCGGUAGCCAAGUUGGUUUAAGGCGAAAGAUUUUAAUUUAUCACUACGAAAUCUUGAGAUCGGGCGUUCGACUCGCCCCCGGGAGAUUUUUUCCUCGAGCAA [C1G C29A C34U]	≤ 0.026
CUCUCGGUAGCCAAGUUGGUUUAAGGGGCAAGACUUUAAUUUAUCACUACGAAAUCUUGAGAUCGGGCGUUCGCCUCGCCCCCGGAAGAUUUUUUCCUCGAGCAA [C27G A74C G86A]	≤ 0.026
CGCUCCGUAGCCAAGUUAGUUUAAGGCGCAAGACUUUAAUUUAUCACUACGAAAUCUUGAGAUCGGCCGUUCGACUCGCCCCCGGAGGAUUUUUUCCUCGAGCAA [U2G G6C G18A G67C G86A A87G]	≤ 0.026
CUCUCGGUAGCCAAGUUGGUUUAAGGCGCAAGACUUUAAUUUAUCACUACGAAAUCUUGAAAUCGGGCGUUCGACUCGCCCCCGGGAGGUUUUUUCCUCGAGCAA [G61A A89G]	0.0396
CUCUCGGUAGCCUAGUUGGUUUAAGGCGCAAGACUUUAAUUUAUCACUACGAAAUCUUGAGAUCGGGCGUUGGACUCGCCCCCGGGAGAUUUUUUCCUCGAGCAA [A13U C72G]	0.032
CUCUCGGUAGCCAAGUUGGUUUAAGGCGCAUGACUUUAAUUUAUCACUACGAAAUCUUGAGAUCGGGCGUUCGACUCGCCAGCGGGAGAUUUUUUCCUCGAGCAA [A31U C81A C82G]	≤ 0.026
CUCCCGGUAGCCAAGUUGGUUUAAGGCGCAAGACUUUAAUUUAUCACUACGAAAUCUUGAGAUCGGGCGUUCGACUCACCCCCGGGAGAUUUUUUCCUCGAGCAA [U4C G78A]	0.978
CUCUCUGUAGCCAAGUUGGAUUAAGGCGCAAGACUUUAAUUUAUCACUACGAAAUCUUGAGAUCGGGCGUUCGACUCGCCCCGGGGAGAUUUUUUCCUCGAGCAA [G6U U20A C83G]	0.186
CCCUCGGUAGCCAAGUUGGUUUAAGGCGCAAGACUUUAAUUUAUCACUACGAAACCUGGAGAUCGGGCGUUCGACUCGCCCCCGGGAGAUUUUUUCCUCGAGCAA [U2C U55C U58G]	≤ 0.026
CGCUCGGUUGCCAAGUUGGUUUAAGGCGCAAGACUUUAAUUUAUCACUACGAAAUCUUGAGAUCGGGCGUUCGACUCGCCCCCGGGAGAUUUUUUCCUCGAGCAA [U2G A9U]	0.0677
CUCUCGGUAGCCAAGUGGGUCUAAGGCGCAAGACUUUAAUUUAUCACUACGAAAUCUUGAGAUCGGGCGUUCGACUCGCCCCCGGGAGAUUUUUUCCUCGAGCAA [U17G U21C]	1.05
CUCUCGGUAGCCAAGUUGGUUUAAGGCGCAAGACUUUAAUUUAUCACUACGAAAUCUUGAGAGCGGGCGUUCGACCCGCCCCCGGGAGAUUUUUUCCUCGAGCAA [U63G U76C]	0.0764
CUCUCGGUAGCCAAGUUGGUUUAAGGCGCAAGACUUUAAUUUAUCACUACGAAUUCUUGAGAUCGGGCGUUCGACUCGCCCCCGGGGGAUUUUUUCCUCGAGCAA [A54U A87G]	0.867
CUCUCGGUAGCGAAGUUGGUUUAAGGUGCAAGACUUUAAUUUAUCACUACGAAAUCUUGAGAUCGGGCGUUCGACUCGCCCCCGGGAGAUUUUUUCCUCGAGCAA [C12G C27U]	≤ 0.026
CUCUCGGUAGCCAAGUUGGUUUAAGGCGCAAGACUUUAAUUUAUCACUACGAAAUCUUGAGAGCGGGCGUUUGACUCGCCCCCGGGAGAUUUUUUCCUCGAGCAA [U63G C72U]	0.0334
CUCUUUGUAGCCAAGUUGGUUUAAGGCGCAAGACUUUAAUUUAUCACUACGAAAUCUUGAGAUCGGGCGUUCGACUCGCCCCCCGGAGAUUUUUUCCUCGAGCAA [C5U G6U G84C]	≤ 0.026
CUCUCGGUAGCCAAGUUGGUUUAGGGCGUAAGACUUUAAUUUAUCACUACGAAAUCUUGAGAUCGGGCGUUCGACUCGCCCCCGGGAGAUUUUUUCCUCGAGCAA [A24G C29U]	0.0384
CUCUCGGUAGCCAAGUUGGUUUAAGGCGCAAGACUUUAAUUUAUCACUACGAAAUCUUGAGACCGGGCGUUCGACUCGCCCCCGAGAGAUUUUUUCCUCGAGCAA [U63C G85A]	1.06
CUCUCGGUGGCCAAGUUGGUUUAAGGCGUAAGACUUUAAUUUAUCACUACGAAAUCUUGAGAUCGGGCGUUCGACUCGCCCCCGGGAGAUUUUUUCCUCGAGCAA [A9G C29U]	0.2
CUCUCGGUAGCCAAGUUGGUUUAAGGCGCAAGACUUUAAUUUAUCACUACGAAAUCUUGUGAUCGGACGUUCGACUCGCCCCCGGGAGAUUUUUUCCUCGAGCAA [A60U G67A]	0.0457
CUCUCGGUAGCCAAUUUGGUUUAAGGCGCAAGACUUUAAUUUAUCACUACGAAAUCUUGAGAUCGGGUGUUCGACUCCCCCGCAGGAGAUUUUUUCCUCGAGCAA [G15U C68U G78C C82G G84A]	≤ 0.026
CUCUCGGUAGCCAAGUUGGUUUGAGGCGCAAGACUUUAAUUUAUCACUACGAAAUCUUGAGAUCGGACGUUCGACUCGCACCCGGGAGAUUUUUUCCUCGAGCAA [A23G G67A C80A]	≤ 0.026
CUCUCGGUAGGCAAUUUGGUUUAAGGCGCAAGACUUUAAUUUAUCACUACGAAAUCUUGAGAUCGGGCGUUCGACUCCCCCCCGGGAGAUUUUUUCCUCGAGCAA [C11G G15U G78C]	≤ 0.026
CUCUCGGUCGCCAAGUUGGCUUAAGGCGCAAGACUUUAAUUUAUCACUACGAAAUCUUGAGAUCGGGCGUUCGAAUCGCCCCCGGGAGAUUUUUUCCUCGAGCAA [A9C U20C C75A]	0.566
